Source: PubChem (Columbia University Molecular Screening Center)
Shown is part of a subset that was picked to be rich in hits.
INS promoter act: TRM-6 insulin promoter activation | TRM-6 cells (human fetal islet line), insulin promoter eGFP reporter, imaging; plate-scaled: unstimulated 0, stimulated control 100 | activation, % at 2 µM | 130,000 tested, 0.81% active | AID 1296;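 active = activation at 2 µM above a set limit, confirmed on inspection of the cell images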;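 also: share of cells whose green reporter signal exceeds an intensity cutoff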
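System – TRM-6 insulin promoter–eGFP reporter cells · Probe or stimulus – 0.75 µM tamoxifen as reporter inducer · Dosing – single-point 2 µM compound dose · Incubation – tamoxifen pre-incubation 15 h overnight, then compound exposure 48 h at 37 °C · Measured by – fixed-cell fluorescence microscopy, eGFP plus Hoechst · Evaluation – percent GFP-positive cells normalized to per-plate controls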
* marks the source's active call; other numbers are inactive results.

SMILES	INS promoter act
O=C(Nc1ccc(Br)c(Cl)c1)C1CC1	-75.0
CC1(C(=O)NC(=S)N(CCC#N)Cc2cccnc2)CC1(Cl)Cl (stereo not given)	-3.7
Cc1ccc(CCNC(=O)C2CCN(S(=O)(=O)c3cccc4nsnc34)CC2)cc1	7.1
O/N=C/c1cc(Cl)ccc1OCc1ccccc1Cl	0.0
COC(=O)C1(CCSC)NC(c2ccco2)C2C(=O)N(C)C(=O)C21 (stereo not given)	-6.1
Cc1noc(C)c1CSc1nnc(C)c(=O)[nH]1	-78.4
Nc1c(C(=O)Nc2ccc(S(=O)(=O)N3CCCC3)cc2)sc2nc3ccc(OC(F)(F)F)cc3cc12	231.0*
CC(Oc1ccccc1)C(=O)Nc1ccc(C(N)=O)cc1 (stereo not given)	174.2*
Cc1ccccc1N1C(=O)CC2(CCCC2)CC1=O	115.4
N#CC1=C(N)Oc2n[nH]c(-c3cccs3)c2C1c1ccsc1 (stereo not given)	323.8
C=C(C)c1cccc(C(C)(C)NC(=O)N(C)C2CCN(C)CC2)c1	260.0*
CN1/C(=C\C=C2/C(=O)Oc3ccccc3C2=O)C(C)(C)c2ccccc21	222.6*
O=C(CSc1ncccn1)NN=C1CCCCCC1	-66.7
CSc1nc(NC(C)=O)nc(C)c1Br	-14.3
CN(C(=O)c1ccccc1OC1CCN(S(C)(=O)=O)CC1)C1CCOC1 (stereo not given)	-4.3
Cc1oc(-c2ccccc2)cc1C(=O)Nc1ccc(N(C)C)cc1	-5.4
CCn1c(CC(=O)Nc2ccc(C)cc2)nnc1SCC(=O)N1CCN(c2ccccc2)CC1	188.4
S=C(Nc1ccc(Oc2ccc(NC(=S)NC3CCCCC3)cc2)cc1)NC1CCCCC1	0.0
C=CCn1c(CNC(=O)c2ccccc2C)nnc1SCC(=O)NC1CCCC1	304.7
CCS(=O)CCSc1nc2ccccc2s1 (stereo not given)	2.7
C=C(C)c1cccc(C(C)(C)NC(=O)Nc2ncccn2)c1	-2.9
CCN(CC)c1ccc2c(C)c(-c3ccc(N)cc3)c(=O)oc2c1	-1.8
Cc1cnc(C(=O)NCC(c2ccccc2)c2ccccc2)cn1	9.1
Cc1cc(=O)n2[nH]c(NCc3ccccc3F)nc2n1	0.0
COc1ccc(N2CCN(C(=O)C34CCC(C)(C(=O)C3)C4(C)C)CC2)cc1 (stereo not given)	-5.7
SMILES	INS promoter act
CCCC(c1nnnn1C1CCCC1)N1CCN(C(=O)c2ccco2)CC1 (stereo not given)	180.6*
Cc1ccccc1N1C(=O)CN(Cc2sccc2C)C1=S	84.0*
c1ccc(-c2cc(-c3ccccc3)n3ncnc3n2)cc1	-69.2
Cc1ccc(NC(=O)COC(=O)Cn2cnc3c2c(=O)n(C)c(=O)n3C)c(Cl)c1	0.0
COc1cc(/C=N/Nc2nc(N3CCCC3)nc(N3CCCC3)n2)ccc1O	0.0
COc1ccc(S(=O)(=O)CC2(O)CCN(C(=O)C(C)(C)C)CC2)cc1	0.0
O=C(CCCN1C(=O)c2ccccc2C1=O)NCc1cccnc1	473.3*
O=C(c1cccc(S(=O)(=O)N2CCc3ccccc3C2)c1)N1CCN(c2ccc(O)cc2)CC1	106.7
Nc1nonc1NC(=O)CSc1nc2ccccc2s1	3.6
CCOC(=O)c1nc(-c2ccc(OC)c(OC)c2)cnc1C#N	7.7
O=c1c2ccccc2nc2sc3ccccc3n12	9.1
O=C(c1cc([N+](=O)[O-])ccc1N1CCOCC1)N1CCCC1	-6.7
CCOC(=O)C1CCCN(S(=O)(=O)c2cccs2)C1 (stereo not given)	462.5*
Cc1cc(C)nc(N(C#N)S(=O)(=O)c2ccccc2)n1	-81.8
COC(=O)C(Cc1cnc(Cl)s1)(C(=O)OC)c1ccc([N+](=O)[O-])cc1	535.7*
Cc1cc(/C=C2/C(=O)N(C)C(=S)N2C)ccc1N1CCCC1	376.2*
C=CCn1cc(C(=O)OC)c(=O)c2cc(S(=O)(=O)N3CCC(C)CC3)ccc21	0.0
CC(=O)c1ccc(NC(=O)CN2C(=O)CCC2=O)cc1	-7.1
O=C(O)CCC(=O)Nc1ccc(Br)c(Cl)c1	-2.3
O=C(Cn1cnc2ccccc21)NC(c1ccccc1)c1ccccc1	-8.3
O=C1C(Cl)=C(NCCc2ccccc2)C(=O)N1CCc1ccccc1	-8.7
C=CCn1cc(C(=O)N2CCc3ccccc3C2)c(=O)c2cc(S(=O)(=O)N(CC)CC)ccc21	400.0*
COc1ccc(S(=O)(=O)N(C)CC(=O)N2CCN(Cc3ccccc3)CC2)cc1C	0.0
c1ccc(C2OC3c4cccc5cccc(c45)C3N2c2ccccc2)cc1 (stereo not given)	-3.4
Cn1nc(C(=O)NCc2ccccn2)c2ccccc2c1=O	-20.0
Cc1ccc(-n2[nH]c(C)c(C=Nc3ccc(Br)cn3)c2=O)cc1	118.8
Cc1ccc(NC(=O)CSc2nnc(C3CC3)n2N)cc1S(=O)(=O)N1CCOCC1	9.1
COc1ccc(C(=O)c2sc3nc(-c4ccccc4)ccc3c2N)cc1	207.4*
Cc1ccc(S(=O)(=O)N2CCN(C(=O)CN3CCCCC3)C2C(C)C)cc1 (stereo not given)	6.5
